Test results published in the EternaBench riboswitch data.

What was measured:
[1] = system: MS2 coat protein; assay: apparent Kd, MS2 coat protein; higher = weaker binding; RNA-MaP array; theophylline 2 mM where present
Procedure, shortened: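 Green signal from SNAP-549-labelled MS2 coat protein was normalised to red-channel RNA signal and to the median Fmax of control clusters. The protein was titrated from 0.7 or 1.5 nM, doubling to 3 µM, without and then with constant ligand, over designs transcribed by stalled E. coli RNA polymerase on Illumina sequencing-chip clusters, in 100 mM Tris-HCl pH 7.5, 80 mM KCl, 4 mM MgCl2, BSA, DTT, yeast tRNA and Tween-20. The apparent Kd is the median of filtered per-cluster binding-curve fits.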

[2] = system: MS2 coat protein; assay: apparent Kd, MS2 coat protein; higher = weaker binding; RNA-MaP array
Procedure, shortened: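 Apparent Kd is the median of per-cluster binding-curve fits for designed RNAs transcribed from sequenced DNA templates on an Illumina sequencing chip. The RNAs were incubated at room temperature with fluorescently labeled MS2 coat protein at 1.5 nM to 3 μM, with or without input ligand, and designs measured on fewer than 10 clusters were excluded.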

[3] = designed as: OFF switch for theophylline, no ligand
[4] = ligand present: theophylline, designed as: OFF switch for theophylline
[5] = designed as: ON switch for theophylline, no ligand
[6] = ligand present: theophylline, designed as: ON switch for theophylline
[7] = designed as: ON switch for flavin mononucleotide, no ligand
[8] = ligand present: flavin mononucleotide, designed as: ON switch for flavin mononucleotide
[9] = designed as: OFF switch for flavin mononucleotide, no ligand
[10] = ligand present: flavin mononucleotide, designed as: OFF switch for flavin mononucleotide

Row | Sequence | apparent Kd [1, 3] [nM] | apparent Kd [1, 4] [nM] | apparent Kd [1, 5] [nM] | apparent Kd [1, 6] [nM] | also measured
1 | AUAUGAUCAUAUGAUACCAGAAAUGGUAUUCCUUUGUUUCUUACAUGAGGAUCACCCAUGUUCCCUUGGCAGCAUAUGAUCAUAU | 187 | 251 | – | – | –
2 | GAGCUGAUGUAGAGAUUUUAUUUCUGAGAUACCAGUACAGAAAUGUACCCUUGGCAGCUCAGCUUUACAUGAGGAUCACCCAUGU | 17.2 | 22.1 | – | – | –
3 | UUAGAUAUGACAGAUACCAGCGUGUUGUAGAACAUGAGGAUCACCCAUGUAGUGAUCGAGCGCCCUUGGCAGCUGGUGUGUUUGG | – | – | 149 | 440 | –
4 | AUACCUAUUGAGUCGUGUUUCUAUUCAGAUACCAGACUUUUCGUUGUCCCUUGGCAGCUGUUUUACAUGAGGAUCACCCAUGUUG | 15 | 17.5 | – | – | –
5 | ACGAUAGGACAUGAGGAUCACCCAUGUGAUACCAGCCUGGAAACAGGCCCUUGGCAGCACAAAUACUCCAGAAACCUAUCGAAAA | 258 | 417 | – | – | –
6 | AGCAUACAUUCUGAUACCAGAGACAUGAGGAUCACCCAUGUCCGAUCGUCCUGCCUCAGACUCCCUUGGCAGCAGGAUGUGUGCU | 13.9 | 33.4 | – | – | –
7 | AUCUCAUAGAGUGAUACCAGACUACAUGAGGAUCACCCAUGUUACAUUUAAAUAUCAUUUGUCCCUUGGCAGCACAUGAAGUACA | 28 | 18 | – | – | –
8 | CAGCCUGAUUGGUAAAUCCCUCAUCGUGAUACCAGUCGAGUGAUCGACCCUUGGCAGCACAUGAGGAUCACCCAUGUGCGCGUAA | 26.7 | 29.8 | – | – | –
9 | GGGAAUGAACGUGAUACCAGAGAUCCGGUCUCCGUCAAUAUACAUGAGGAUCACCCAUGUCUCCCUUGGCAGCACCGUCAUCGGG | 14.8 | 23.4 | – | – | –
10 | GGUGAUCCGUAUCACCGGAUCAUCGGUGAUACCAGCAUCGAAAGAUGCCCUUGGCAGCACCAACAUGAGGAUCACCCAUGUAAUA | – | – | 120 | 25.9 | –
11 | UGUUUGGUGCGCGAGUGUUGGAUAAUUGAUACCAGUGUAGAUGUACGCCCUUGGCAGCGAAUCCGAACAUGAGGAUCACCCAUGU | – | – | 32.5 | 87.2 | –
12 | GAGCUGAUGUAGAGCUAAUAUAAGAGAGAUACCAGUACAGAAAUGUACCCUUGGCAGCUCAACUUUACAUGAGGAUCACCCAUGU | 13.9 | 16.9 | – | – | –
13 | ACGACGCAUAGUGAUACCAGUAGAACAUGAGGAUCACCCAUGUCUGUGACGCACAAACUCUGCCCUUGGCAGCACUAUGCGUCAG | – | – | 10.8 | 17.4 | –
14 | AACCGAGGCUAUCCUCUACGACUAUGUGAUACCAGAAUAAUUUUAUUCCCUUGGCAGCAUGACAUGAGGAUCACCCAUGUCUCUU | – | – | 39.2 | 58.2 | –
15 | UAUUUGGUGCGCGAGUGUUGGAUAAUUGAUACCAGUGAAGAAGAGCGCCCUUGGCAGCGAAUCCUAACAUGAGGAUCACCCAUGU | – | – | 39.2 | 48.7 | –
16 | UAUAUAUAGAUGGAUACCAGCAGAGAAAACGUUUAUCCUAACAUGAGGAUCACCCAUGUAUGCCCUUGGCAGCUGUUUAUAUAUA | 24.4 | 31.6 | – | – | –
17 | UAAAAUAAUAAUGAUACCAGCCCUCCCUCCCGGGACAUGAGGAUCACCCAUGUCUCUCCCGGCCCUUGGCAGCAUAAAUAAUAAU | – | – | 11.1 | 14.2 | –
18 | CCAUAUGUAACUGAUACCAGUGUACUGACAUGAGGAUCACCCAUGUUGGGUUUUGUUGUACACCCUUGGCAGCAGAAUCAUAUGG | 62.4 | 80.4 | – | – | –

Row | Sequence | apparent Kd [1, 3] [nM] | apparent Kd [1, 4] [nM] | apparent Kd [1, 5] [nM] | apparent Kd [1, 6] [nM] | also measured
19 | ACUUGGUGGUGAUCCCUGCCAAGAGGUGAUACCAGCAUCGAAAGAUGCCCUUGGCAGCACCAACAUGAGGAUCACCCAUGUAAUA | – | – | 156 | 157 | –
20 | AAAAUAAAUAAAACACGUAACAUGAAGGAUACCAGACCGGAAACGGUCCCUUGGCAGCCUCUACAUGAGGAUCACCCAUGUCGUG | – | – | 238 | 30.9 | –
21 | UUAAAUGUGACGGAUACCAGCGUGUUGUAGAACAUGAGGAUCACCCAUGUAGUGAUCGAGCGCCCUUGGCAGCUGGUAUGUUUGA | – | – | 180 | 532 | –
22 | AUCGUACCUGAUGAUACCAGCAAUUGCUCGUAACAUGAGGAUCACCCAUGUGAUCAGUGAUGCCCUUGGCAGCAUGAUCGGUGCA | – | – | 262 | 35.4 | –
23 | UCUGGGUGCGCAAGGACCUGGAGUUGCGAUACCAGCACGGUAACGUGCCCUUGGCAGCGCACAUGAGGAUCACCCAUGUGGUGUU | 310 | 388 | – | – | –
24 | AUAACAUGAGGAUCACCCAUGUAAGCAGAUACCAGCUAGGAAACUAGCCCUUGGCAGCUGCAAUCCUCAUGUAUUGCAGCUGCAA | 15.7 | 36.2 | – | – | –
25 | GAUGAACUAUAUGAUACCAGACAACAUGAGGAUCACCCAUGUGAUUGUCGUCCUCUGCCUGUCCCUUGGCAGCGUAUAGUUUAUC | 33.8 | 229 | – | – | –
26 | CUCCGAGGCUAUACUAUCCGCCUCAGUGAUACCAGAAUACCUAUAUUCCCUUGGCAGCAUCACAUGAGGAUCACCCAUGUGCCAU | – | – | 12.5 | 15.2 | –
27 | AAUAAGCAGCUGCCUUCCUCAUGAGCAGAUACCAGCUAGGAAACUAGCCCUUGGCAGCUGCAACAUGAGGAUCACCCAUGUAAUA | 65.8 | 73 | – | – | –
28 | UAAAUAUUACUGGGUAAGGUAUAAAUAGAUACCAGCCAGAUAACUGGCCCUUGGCAGCUAAACAUGAGGAUCACCCAUGUAUAAU | – | – | 37 | 116 | –
29 | AGUGUUAUAACUGAUACCAGACCUUUGCUUAUACAUGAGGAUCACCCAUGUAAAAUGGCUGUCCCUUGGCAGCAGAGAAUACACA | – | – | 46 | 16.5 | –
30 | AAGCUGCCAAGAACAUGGGUGAAAUGUGAUACCAGCUAGGAAACUAGCCCUUGGCAGCACAUGAGGAUCACCCAUGUAAUAAUAA | 352 | 93.7 | – | – | –
31 | AUACCUAAUGAGUCGUGUAACUUUUCAGAUACCAGACUUUUCGUUGUCCCUUGGCAGCUGUUUUACAUGAGGAUCACCCAUGUUG | 15.9 | 38.1 | – | – | –
32 | UCGCGUCUAGCUCAGGAUAUUGUGCCUGAUACAUGAGGAUCACCCAUGUCCUAAGUGCAAACCAACAAGAAGGGAGCUAAGCAUGU | – | – | – | – | apparent Kd [2, 7]: 13.9 nM; apparent Kd [2, 8]: 13.2 nM
33 | GUCAACACAGUAGGAUAUCCAAUGCGUAAGCUCGGAGAAGGACUUAACUAGCAGUUUGAUCGACAUGAGGAUCACCCAUGUAAU | – | – | – | – | apparent Kd [2, 9]: 11.3 nM; apparent Kd [2, 10]: 9.96 nM
34 | CACCUUCGUCAAGGAUAUGCGUAAUGUAUAAUCGCAGAAGGUGACGCGAUCUUCAUAACAUGAGGAUCACCCAUGUGGUGAACU | – | – | – | – | apparent Kd [2, 9]: 436 nM; apparent Kd [2, 10]: 312 nM
35 | GGACGCCAUAUAGAGGAUAUUAAUGUCGACACAUGAGGAUCACCCAUGUCCCACUCGGGCGAACAUAAGAAGGCUAAUCAGACGUA | – | – | – | – | apparent Kd [2, 7]: 14.5 nM; apparent Kd [2, 8]: 10.5 nM
